{"source": "paper PMC3085913", "about": "(NeuroImage, 2011)", "key": {"[1]": {"system": "Aβ plaques in APP and APP/PS1 transgenic AD mice", "details": "MRI after injection; ref Wadghiri et al., 2003; cited from earlier work"}, "[2]": {"system": "N2a mouse neuroblastoma cells", "assay": "MTS cell proliferation", "assay_type": "cell-based", "details": "72 hrs"}, "blood brain barrier": {"system": "blood brain barrier", "details": "rodents, after intra-arterial carotid injection; ref McCarty et al., 2009; cited from earlier work"}, "humans": {"system": "humans", "details": "patients, ref Castillo et al., 2009, Tang and Lobel; cited from earlier work"}, "[3]": {"system": "amyloid plaques in APP/PS1 Tg and wild-type mouse brain", "assay_type": "in vivo", "details": "two 14-month-old APP/PS1 mice, before and 6 hs after contrast injection; data not shown", "outline": "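Mice received the test conjugate at 0.2 mmol Fe/kg in 200 μl 15% mannitol/PBS by right femoral vein infusion at 60 μl/min, under isoflurane (2.5% induction, 1–1.5% maintenance). Scanned 6 h post-injection; two 14-month-old APP/PS1 mice were also scanned pre-injection. 3D four-echo acquisition; third echo (TE=12.3 ms) gave the T2*-weighted images. Checked against matched immunostained sections.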"}, "[4]": {"system": "amyloid plaques in APP/PS1 Tg mouse brain", "assay_type": "in vivo", "details": "femoral i.v. with mannitol; third echo, TE = 17.5", "outline": "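Aged 13–17-month APP/PS1 mice and age-matched C57Bl/6J controls received the test conjugate at 0.2 mmol Fe/kg in 200 μl 15% mannitol/PBS, infused via right femoral vein at 60 μl/min under isoflurane. Later: pentobarbital 150 mg/kg i.p., transaortic perfusion with PBS then 4% paraformaldehyde. Extracted brains scanned overnight, up to four together; third echo of four-echo set. 6E10/4G8 histology for matching. 13 Tg vs 12 wild-type.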"}, "[5]": {"system": "APP/PS1 Tg and wild-type mouse brain (amyloid plaques)", "assay": "ROI-based absolute T2* measurement, in vivo μMRI", "details": "contrast injected APP/PS1 Tg versus contrast injected wild-type mice"}, "[6]": {"system": "APP/PS1 Tg versus wild-type mouse brain (amyloid plaques)", "assay": "Voxel-based morphometry", "assay_type": "in vivo", "details": "for VBM cluster T-score: WT n=12 vs AD Tg n=13; for VBM cluster Extent: WT n=12 vs AD Tg n=13 after contrast injection"}, "[7]": {"system": "APP/PS1 Tg and wild-type mice", "assay": "Toxicity observed in experimental animals", "assay_type": "in vivo, mouse", "details": "0.2 mmol Fe/kg femoral i.v. with 15% mannitol"}}, "note": "“Also recorded” adds a separate entry of the source.", "data": [{"compound": "MION-Aβ1-40: Aβ1-40 magnetically labeled with monocrystalline iron oxide nanoparticles (MION)", "values": [{"measurement": "plaque visualization as hypointense spots (in words)", "setting": "[1]", "result": "hypointense spots characterized by loss of signal intensity"}]}, {"compound": "Aβ1-42: Aβ 1-42 peptide synthesized in the W.M. Keck Facility at Yale University [reference compound]", "values": [{"measurement": "reduction in cell viability", "setting": "[2]; 10 μM, MTS, 490 nm, percent of non-treated control", "result": 50, "unit": "%"}]}, {"compound": "OC[C@@H](O)[C@@H](O)[C@H](O)[C@H](O)CO", "note": "[mannitol]", "values": [{"measurement": "time of maximum BBB disruption, intra-arterial carotid", "setting": "blood brain barrier", "result": 5, "unit": "min"}, {"measurement": "tolerability of intravenous mannitol (in words)", "setting": "humans", "result": "much better tolerated and is used safely in patients"}]}, {"compound": "USPIO-Aβ1-42: ultrasmall superparamagnetic iron oxide (USPIO) nanoparticles linked to Aβ1-42 peptide using standard EDC/NHS coupling methods", "values": [{"measurement": "cell viability, USPIO versus USPIO-Aβ1-42 (significance in words)", "setting": "[2]; bound Aβ1-42 10 μM, Newman-Keuls post-hoc", "result": "did not differ significantly"}, {"measurement": "cell viability versus control untreated cells (significance in words)", "setting": "[2]; bound Aβ1-42 10 μM, USPIO matched, Newman-Keuls post-hoc", "result": "did not differ significantly"}, {"measurement": "amyloid plaque detection pre- versus postinjection", "setting": "[3]", "result": "Amyloid plaques were only detected in the postinjection images"}, {"measurement": "plaque detection on ex vivo μMRI, APP/PS1 mice", "setting": "[4]", "result": "Amyloid plaques were also detected; also recorded: Many plaques can be detected in APP/PS1 mice"}, {"measurement": "p, T2* difference in left and right cortex (Figure 5C)", "setting": "[5]", "result": "< 0.01"}, {"measurement": "VBM difference in cerebellum (in words)", "setting": "[6]; APP/PS1 (n=13) versus wild-type (n=12), USPIO-Aβ1-42 injected", "result": "No differences were seen in the cerebellum"}, {"measurement": "VBM cluster T-score", "setting": "[6]; cluster AuD, Cortex (R)", "result": 3.02}, {"measurement": "VBM cluster Extent", "setting": "[6]; cluster AuD, Cortex (R)", "result": 1388, "unit": "voxels"}, {"measurement": "VBM cluster T-score", "setting": "[6]; cluster FrA, Cortex (L)", "result": 5.03}, {"measurement": "VBM cluster Extent", "setting": "[6]; cluster FrA, Cortex (L)", "result": 1123, "unit": "voxels"}, {"measurement": "VBM cluster T-score", "setting": "[6]; cluster HDB, Cortex (R)", "result": 4.02}, {"measurement": "VBM cluster Extent", "setting": "[6]; cluster HDB, Cortex (R)", "result": 685, "unit": "voxels"}, {"measurement": "VBM cluster T-score", "setting": "[6]; cluster LEnt, Cortex (L)", "result": 3.78}, {"measurement": "VBM cluster Extent", "setting": "[6]; cluster LEnt, Cortex (L)", "result": 656, "unit": "voxels"}, {"measurement": "VBM cluster T-score", "setting": "[6]; cluster M1, Cortex (L)", "result": 3.48}, {"measurement": "VBM cluster T-score", "setting": "[6]; cluster M2, Cortex (R)", "result": 3.71}, {"measurement": "VBM cluster T-score", "setting": "[6]; cluster PoDG, Hippocampus (R)", "result": 4.42}, {"measurement": "VBM cluster Extent", "setting": "[6]; cluster PoDG, Hippocampus (R)", "result": 20830, "unit": "voxels"}, {"measurement": "VBM cluster T-score", "setting": "[6]; cluster RSG, Cortex (L)", "result": 5.00}, {"measurement": "VBM cluster Extent", "setting": "[6]; cluster RSG, Cortex (L)", "result": 1624, "unit": "voxels"}, {"measurement": "VBM cluster T-score", "setting": "[6]; cluster S1BF, Cortex (L)", "result": 4.92}, {"measurement": "VBM cluster Extent", "setting": "[6]; cluster S1BF, Cortex (L)", "result": 36911, "unit": "voxels"}, {"measurement": "VBM cluster T-score", "setting": "[6]; cluster S1FL, Cortex (L)", "result": 3.30}, {"measurement": "VBM cluster Extent", "setting": "[6]; cluster S1FL, Cortex (L)", "result": 653, "unit": "voxels"}, {"measurement": "VBM cluster T-score", "setting": "[6]; cluster S1FL, Cortex (R)", "result": 4.27}, {"measurement": "VBM cluster Extent", "setting": "[6]; cluster S1FL, Cortex (R)", "result": 4637, "unit": "voxels"}, {"measurement": "VBM cluster T-score", "setting": "[6]; cluster SuG, Colliculus (R)", "result": 4.72}, {"measurement": "VBM cluster Extent", "setting": "[6]; cluster SuG, Colliculus (R)", "result": 2194, "unit": "voxels"}, {"measurement": "toxicity in experimental animals (in words)", "setting": "[7]", "result": "no evidence of toxicity in our experimental animals"}]}]}
